# Screens from PubChem.
# Hits are enriched below; roughly 2.4% of the tested compounds scored in any of these assays.
# LGR2 antag: inhibitors of bursicon-induced Drosophila LGR2 receptor cAMP signaling | HEK293 LGR2, CRE-luciferase, bursicon-stimulated, 4 h | inhibition, % at 9.99 µM | 380,000 tested, 0.35% active | AID 720647;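 active = drop in luminescence signal, shown as inhibition above about 50% in the replicate tests, limit read from the data, passing the limit was not always enough; inconclusive = probably only some replicates passing the limit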;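 note: agonist challenge used bursicon conditioned medium at about half maximal strength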
# rRNA inh HTS: selective bacterial rRNA inhibition in E. coli | E. coli WT GFP vs humanized-ribosome RFP mutants, fluorescence, 24 h; stronger effect = lower value; DMSO median 0, no signal -100 | GFP signal change (wild-type ribosome), % (concentration not given with the values) | 350,000 tested, 1.6% active;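 active = significant combined selectivity score with lowered wild-type GFP, culture density cut under 30%, mutant RFP and density less affected; inactive = any of these conditions unmet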
# E-sel inducer: induces E-selectin expression in human endothelial cells; HUVEC E-selectin immunofluorescence imaging; normalized: neutral wells 0, TNF-alpha wells 100; activation, % at 7.58 µM; 260,000 tested, 0.37% active;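 active = mean E-selectin-positive cell signal at least 10% of the positive control, reached in at least 60% of replicates, without over 20% cell loss; inconclusive = no rule given, readout overlaps actives, possibly toxicity-flagged; inactive = the rest, including those meeting only one limit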
# Target sequence (P16581 whole entry, looked up): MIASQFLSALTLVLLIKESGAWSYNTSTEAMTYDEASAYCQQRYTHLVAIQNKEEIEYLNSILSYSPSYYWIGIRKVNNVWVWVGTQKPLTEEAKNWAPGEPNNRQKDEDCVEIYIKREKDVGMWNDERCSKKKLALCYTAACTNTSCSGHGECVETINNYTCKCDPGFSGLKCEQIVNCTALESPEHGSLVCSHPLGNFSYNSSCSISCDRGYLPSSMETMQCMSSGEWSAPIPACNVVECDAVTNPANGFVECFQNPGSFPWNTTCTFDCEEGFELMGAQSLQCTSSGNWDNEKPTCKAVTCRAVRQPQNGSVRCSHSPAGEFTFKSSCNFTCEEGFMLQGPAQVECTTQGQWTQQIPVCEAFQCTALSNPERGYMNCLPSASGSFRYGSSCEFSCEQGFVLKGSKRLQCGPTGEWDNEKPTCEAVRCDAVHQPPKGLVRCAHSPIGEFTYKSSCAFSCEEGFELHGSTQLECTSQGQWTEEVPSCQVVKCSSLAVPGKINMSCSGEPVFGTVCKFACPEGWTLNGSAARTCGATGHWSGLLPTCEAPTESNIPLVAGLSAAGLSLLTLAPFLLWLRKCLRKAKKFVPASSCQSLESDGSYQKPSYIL
#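 System: HUVEC / Compound: single concentration / Signal: immunofluorescence imaging / Read-out: percent E-selectin-positive cells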
# EWS-Fli block: EWS/Fli transcriptional activity inhibition. inhibition, % at 12.6 µM. A673 NR0B1-luciferase reporter, viability-normalised. 350,000 tested, 0.67% active;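 active = mean inhibition of at least 50% after viability correction, with every replicate also passing that limit; inconclusive = mean reaches 50% but only one of two replicates passes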;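 note: firefly luciferase signal divided by Alamar Blue viability fluorescence both relative to DMSO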
# Numbers without * were called inactive; ? = inconclusive; / = no result given.
SMILES,LGR2 antag,rRNA inh HTS,E-sel inducer,EWS-Fli block
COc1ccc(OCC(=O)Nc2nccs2)cc1,66.1*,5.0,3.4,26.9
O=C(N[C@H](C(=O)N1CCC[C@H]1C(=O)NC1CCCC1)C1CCCCC1)c1ccc(Cl)cc1Cl,-1.8,-28.0*,-0.2,-7.5
C[C@@H]1CN([C@H](C)CO)C(=O)c2cc(NC(=O)NC3CCCCC3)ccc2O[C@@H]1CN(C)S(=O)(=O)c1cn(C)cn1,3.6,-6.3,/,-1.3
Cc1ccnn1CC(=O)N/N=C/c1c[nH]c2ccccc12,-5.0,-39.0*,/,11.0
C[C@@H]1CN([C@@H](C)CO)C(=O)c2cc(C3=CCCCC3)cnc2O[C@H]1CN(C)C(=O)NC1CCCC1,0.3,0.5,117.4*,-0.7
O=C(C[C@H]1CC[C@@H]2[C@H](COC[C@H](O)CN2Cc2nccs2)O1)NCc1ccc(Cl)cc1,-3.5,-1.2,0.2,7.9
O=C(O)CCN1C(=O)/C(=C/c2cn(-c3ccccc3)nc2-c2cccs2)SC1=S,-27.2,11.9,3.9,3.2
COc1ccc(-c2ccc3c(c2)S(=O)(=O)c2cccc(C(=O)NCCOc4ccccc4Cl)c2C3=O)cc1OC,10.6,7.7,-0.1,57.9*
C[C@H](CO)N1C[C@H](C)[C@@H](CN(C)S(=O)(=O)c2ccc(Cl)cc2)Oc2c(NC(=O)C3CCCCC3)cccc2C1=O,7.5,-5.9,-9.2,15.8
COCCCNC(=O)C(=O)Nc1ccc2c(c1)N(S(=O)(=O)c1cccs1)CCC2,9.3,5.5,/,62.9*
CCO/N=C1\C(=O)N(c2ccccc2)c2ccccc21,4.7,-4.8,/,-6.8
CC(C)(C)OC(=O)NOCC(=O)N(CC(=O)c1ccccc1)Cc1ccccc1,4.0,-14.9,-0.1,-1.0
C[C@@H]1CN([C@H](C)CO)C(=O)c2cccc(NC(=O)Nc3ccccc3)c2O[C@H]1CN(C)S(=O)(=O)c1ccc(Cl)cc1,6.3,-0.4,0.4,-1.7
Cc1cc(C)cc(OCc2ccc(C(=O)NN)o2)c1,7.8,-22.9*,1.8,5.6
O=C(Nc1nnc(SCC(=O)N2CCCc3ccccc32)s1)c1cccc2ccccc12,21.6,7.0,/,87.6*
CCOC(=O)Nc1sc(C)c(C)c1C(=O)OCC,-5.1,-19.9*,/,-7.4
CCOC(=O)C1CSCCS(=O)(=O)N1Cc1ccc(Br)cc1 (stereo unspecified),8.7,-3.8,/,-4.4
O=C1/C(=C\c2c(NCCOCCO)nc3ccccn3c2=O)SC(=S)N1Cc1ccco1,-10.0,16.3,72.7*,9.9
Cc1ccc(NC(=O)c2ncn(CCCN3CCN(c4ncccn4)CC3)n2)cc1C,10.2,-4.1,0.6,-2.7
CCc1nc(N2[C@H](C#N)[C@@H](c3ccccc3-c3ccccc3F)[C@@H]2CO)sc1C,3.2,-2.0,0.0,3.9
O=C(Cc1csc(NC(=O)Nc2cccc(Cl)c2)n1)NCc1cccnc1,-15.8,-1.9,0.2,-24.4
CC(=O)N1c2ccccc2N(Cc2ccc(C)cc2C)C(=O)C1(C)C,-21.6,-37.2,1.4,54.0*
CCOCCCNC(=O)C(c1ccc(Cl)cc1)N(Cc1cccs1)C(=O)c1ccccn1 (stereo unspecified),3.4,-23.0*,/,-4.8
COC(=O)c1ccc(NCc2cc(O)ccc2O)cc1O,42.1,-18.4,-0.2,57.2*
O=[N+]([O-])c1cccc(-c2nc3ccc([N+](=O)[O-])cc3[nH]2)c1,-63.9,8.7,2.0,-167.5
SMILES,LGR2 antag,rRNA inh HTS,E-sel inducer,EWS-Fli block
CCOc1ccc(NC(=O)/C(C#N)=C/c2cn(CC(=O)O)c3ccccc23)cc1,/,-25.7*,/,15.3
C[C@H](CO)N1C[C@H](C)[C@@H](CN(C)CC2CC2)Oc2c(NC(=O)CCC(F)(F)F)cccc2C1=O,/,-1.2,/,/
COc1ccccc1NC(=O)N[C@@H]1CC[C@H](CCn2cc(-c3cccnc3)nn2)O[C@@H]1CO,-24.0,3.2,0.3,-93.8
O=C1c2ccccc2C(=O)N1Nc1ccccc1,-35.6,/,/,/
CCCC#Cc1cnc2c(c1)C(=O)N([C@@H](C)CO)C[C@H](C)[C@@H](CN(C)C(=O)Nc1ccccc1OC)O2,-2.0,1.6,0.0,17.2
COCC(=O)Nc1ccc2c(c1)[C@@H]1C[C@@H](CC(=O)NC3CCCC3)O[C@@H](CO)[C@@H]1O2,15.0,3.7,-0.3,-6.3
COc1ccc2nc(-c3ccc(Cl)cc3)cc(C(=O)O)c2c1,-21.4,-33.0*,1.9,-49.5
c1ccc2[nH]c(CSc3ncnc4c3oc3ccccc34)nc2c1,-21.2,/,/,/
CCCCNc1c(-c2cccc(-c3cc(C(C)=O)cs3)c2)nc2ccc(C)cn12,?,-2.9,3.2,9.0
COc1ccc(CN(C)C[C@H]2OCCCC[C@@H](C)Oc3ccc(NS(=O)(=O)c4ccccc4)cc3C(=O)N([C@@H](C)CO)C[C@H]2C)cc1,-2.7,1.0,-0.3,3.4
O=C(c1ccc(S(=O)(=O)N2CCCCC2)cc1)N1CCN(CCN2C(=O)c3cccc4cccc(c34)C2=O)CC1,77.1*,8.4,-1.9,0.1
c1ccc(C(c2ccccc2)c2nc(-c3cccnc3)no2)cc1,1.7,-39.5*,/,/
C[C@@H]1CN([C@H](C)CO)C(=O)Cc2cc(NC(=O)Cn3cnnn3)ccc2O[C@@H]1CN(C)C(=O)Nc1cccc2ccccc12,11.2,5.5,-4.0,0.5
O=C(CSc1nc(=O)n2ccccc2n1)N1CCCc2ccccc21,7.8,0.8,32.0*,-8.0
C[C@@H]1CCCCO[C@@H](CN(C)C(=O)CCCN(C)C)[C@H](C)CN([C@@H](C)CO)C(=O)c2cc(NS(C)(=O)=O)ccc2O1,5.2,-0.3,-0.1,-4.7
N#Cc1cc(C(=O)c2cc(F)ccc2O)cn(Cc2ccccc2)c1=O,0.4,-24.0*,/,-2.5
NC(=O)C1CCN(C(=O)CN(C2CCCCC2)S(=O)(=O)c2ccc(F)cc2)CC1,3.8,-25.5*,/,3.6
COc1ccc2c3c(n(C)c2c1)[C@@H](CO)NCC31CN(S(=O)(=O)c2cccc(F)c2)C1,/,-3.9,/,/
O=C(NCCc1ccc(Cl)cc1Cl)c1ccc2nc[nH]c2c1,-23.1,-8.1,/,2.9
C[C@@H]1CN([C@H](C)CO)C(=O)c2cc(C3=CCCC3)cnc2O[C@H]1CN(C)C(=O)Nc1ccccc1,24.8,0.4,48.6*,5.2
CC(C)NC(=O)Nc1ccc2c(c1)CC(=O)N([C@H](C)CO)C[C@@H](C)[C@@H](CN(C)C(=O)NC1CCCCC1)O2,-5.2,5.2,1.8,/
Cc1nc2sc(-c3ccccc3)cc2c(=O)n1N,80.7*,15.1,/,68.6*
N=C1/C(=C/c2ccc(-c3cccc(C(=O)O)c3)o2)C(=O)N=C2SC=C(c3ccccc3)N12,-0.6,-20.7*,/,-3.0
C[C@H]1CN([C@@H](C)CO)C(=O)Cc2cc(NC(=O)CCC(F)(F)F)ccc2O[C@H]1CN(C)Cc1ccc(Cl)c(Cl)c1,-3.0,-8.6,-3.4,-3.6
O=C(O)CC/C(=C\c1ccc(N2CCOCC2)c([N+](=O)[O-])c1)c1nc2ccccc2s1,-15.6,-30.7,/,-14.5
CCNC(=O)C[C@@H]1CC[C@H]2[C@H](COc3ccc(NC(=O)Nc4cccc(Cl)c4)cc3C(=O)N2C)O1,-4.7,-3.9,0.2,-8.1
CCOC(=O)C1CSCCS(=O)(=O)N1Cc1cc(F)ccc1Br (stereo unspecified),-4.3,-33.5*,/,-0.7
